Only some compounds are listed: those with a hit (about 5.8% of all), similar ones and a draw of the others.
IDH1 R132H inh – IDH1 R132H (human) inhibition; hit rate 0.18% among 70,000; IDH1 R132H reductase, diaphorase/resazurin fluorescence, 60 min; O75874; AID 624101; inhibition, % at 10 µM; in the data active = inhibition above about 34%; inconclusive = no clear call, values can overlap the other calls; inactive = below about 11%
Pf Dd2 inh – inhibitors of Plasmodium falciparum Dd2 growth. activity change, % at 10 µM. hit rate 2.3% among 94,000. P. falciparum Dd2 growth, SYBR Green, 72 h; stronger effect = lower value; in the data active = activity change below about -80%; inconclusive = no clear call, values can overlap the other calls
GASC1 inh – blocks human GASC-1 (KDM4C) demethylase activity; GST-KDM4C 2-372, H3K9me3 peptide, LANCE TR-FRET; inhibition, % at 12.5 µM; hit rate 0.15% among 96,000; AID 720574;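 active = mean replicate inhibition above about 25%, with at least 55% of replicates also reaching it, limit read from the data, passing the limit was not always enough; inconclusive = only one of those two conditions met; inactive = neither condition met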
Target sequence (Q9H3R0 2-372 limits assumed): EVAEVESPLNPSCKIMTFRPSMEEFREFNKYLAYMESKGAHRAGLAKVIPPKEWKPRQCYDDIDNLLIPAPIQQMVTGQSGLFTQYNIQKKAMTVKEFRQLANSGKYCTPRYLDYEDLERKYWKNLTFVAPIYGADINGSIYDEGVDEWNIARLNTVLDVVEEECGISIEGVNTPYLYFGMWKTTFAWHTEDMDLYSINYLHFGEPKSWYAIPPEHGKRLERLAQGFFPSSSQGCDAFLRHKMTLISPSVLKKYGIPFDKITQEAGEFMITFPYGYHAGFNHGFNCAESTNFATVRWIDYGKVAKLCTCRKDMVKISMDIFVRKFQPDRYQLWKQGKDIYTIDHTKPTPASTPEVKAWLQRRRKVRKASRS
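System – N-terminal GST-fused human GASC-1 (KDM4C) fragment, residues 2-372 · Input – enzyme final amount 10 nM · Technique – LANCE TR-FRET, Eu antibody, ULight-streptavidin, EDTA, ex 340 nm, em 618/671 nm · Medium – HEPES buffer, pH 7.5, plus ascorbate · Incubation – enzyme reaction 30 min, then detection 60 min, both room temperature · Reagent – H3K9me3 peptide with Fe(II)/2OG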
T cruzi growth-1 – inhibitors of T. cruzi proliferation; T. cruzi beta-gal in NIH3T3, GalScreen luminescence, 90 h; inhibition, % at 8.34 µM; hit rate 5.9% among 77,000; AID 624255;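 active = mean inhibition above about 93%, with at least 55% of replicates each passing it, limit read from the data, passing the limit was not always enough; inconclusive = only one of those two conditions holds; inactive = neither condition holds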
T cruzi growth-2 – inhibitors of T. cruzi proliferation; inhibition, % at 8.35 µM; T. cruzi beta-gal in NIH3T3, GalScreen luminescence, 90 h; shares compounds with T cruzi growth-1; hit rate 72% among 5,600;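 active = mean replicate inhibition above about 95% and at least 55% of replicates individually reaching it, limit read from the data; inconclusive = only one of the two criteria is met; inactive = neither criterion is met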
T cruzi growth-3 – inhibitors of T. cruzi proliferation; shares compounds with T cruzi growth-1; T. cruzi beta-gal in NIH3T3, GalScreen luminescence, 90 h; inhibition, % at 2.09 µM; hit rate 21% among 5,600; AID 651740;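 active = mean inhibition above about 95%, with at least 55% of replicates also reaching it, limit read from the data; inconclusive = meets just one of the two conditions; inactive = meets neither condition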
NIH3T3 tox – cytotoxicity in mouse NIH/3T3 fibroblasts; NIH/3T3 viability, CellTiter-Glo ATP luminescence, 90 h; hit rate 14% among 5,600; shares compounds with T cruzi growth-1; cytotoxicity (signal decrease), % at 8.35 µM; AID 651742;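 active = mean signal decrease across replicates above about 35% based on untreated-well scatter, with enough replicates individually passing, limit read from the data; inconclusive = no rule stated though some were filed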
3T3 cytotox 2 – cytotoxicity in mouse NIH/3T3 fibroblasts. shares compounds with T cruzi growth-1. NIH/3T3 viability, CellTiter-Glo ATP luminescence, 90 h. inhibition, % at 24.9 µM. hit rate 56% among 5,600;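 active = mean loss of cell viability signal at or above a set limit, and enough replicates individually reaching it; inconclusive = meets only the mean limit or only the replicate share; inactive = meets neither condition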
Numbers stand for hits; 0 = inactive; ? = inconclusive; - = no result shown.

SMILES	IDH1 R132H inh	Pf Dd2 inh	GASC1 inh	T cruzi growth-1	T cruzi growth-2	T cruzi growth-3	NIH3T3 tox	3T3 cytotox 2
O=C(Nc1ccccc1F)N1CCCCN2[C@H](CO)[C@@H](c3ccc(/C=C/c4ccccc4)cc3)[C@@H]2C1	-	0	0	112	98	101	0	105
C[C@@H]1CN([C@@H](C)CO)C(=O)CCCn2nncc2CO[C@@H]1CN(C)Cc1ccc(C(=O)Nc2ccccc2N)cc1	-	0	0	0	-	-	-	-
O=C(C[C@@H]1CC[C@H]2[C@@H](COC[C@H](O)CN2S(=O)(=O)c2cccc(Cl)c2)O1)Nc1ccc(-c2ccccc2)cc1	-	0	0	?	110.0	0	0	105.3
C[C@@H]1CN([C@@H](C)CO)C(=O)c2cc(NC(=O)Nc3ccc4c(c3)OCO4)ccc2O[C@@H]1CN(C)Cc1ccncc1	0	0	0	0	-	-	-	-
CNC[C@@H]1Oc2cc(C#Cc3cccc(OC)c3)ccc2S(=O)(=O)N([C@H](C)CO)C[C@H]1C	0	0	0	106.0	109.0	0	0	103.2
C[C@H]1CN([C@@H](C)CO)S(=O)(=O)c2ccc(C#CC3CCCC3)cc2O[C@H]1CN(C)C	0	0	0	0	-	-	-	-
CC(C)CC#Cc1cnc2c(c1)C(=O)N([C@@H](C)CO)C[C@@H](C)[C@H](CN(C)C(=O)C1CCCCC1)O2	0	0	0	?	?	0	0	81

Screening data: PubChem BioAssay, Broad Institute
